In publication PMC2812011 (Cancer cell, 2009):

Columns and labels:
[1] = tested on: TEL-Tyk2; assay: Stat5 phosphorylation in Ba/F3 TEL-Tyk2 cells; assay type: cell-based; conditions: at or below 1 µM
[2] = tested on: 786-0 xenografts expressing Stat3C; assay: 786-0 Stat3C xenograft tumor growth; assay type: in vivo, mice; conditions: 786-0 expressing Stat3C, 50 mg/kg, 41 d
[3] = tested on: TEL-Jak3; assay: Stat5 phosphorylation in Ba/F3 TEL-Jak3 cells; assay type: cell-based; conditions: at or below 1 µM
[4] = tested on: DU145 xenografts; assay: DU145 xenograft tumor growth; assay type: in vivo, mice; conditions: DU145, 50 mg/kg p.o. once daily, 26 d; p < 0.001, n=7
[5] = tested on: 786-0 renal cell carcinoma vector control xenografts; assay: 786-0 vector control xenograft tumor growth; assay type: in vivo, mice; conditions: 50 mg/kg, 41 d, p = 0.038, n = 10
[6] = tested on: MEF-Stat3-YFP tumors; assay: MEF-Stat3-YFP tumor growth in athymic mice; assay type: in vivo; conditions: 50 mg/kg p.o. once daily, relative to vehicle; p = 0.001, n=6
[7] = tested on: pStat3 Tyr705; assay: pStat3 in MEF-Stat3-YFP tumor lysates; assay type: in vivo, mice; conditions: 2 h post treatment, 50 mg/kg
[8] = biological target: TEL-Jak2 (Homo sapiens, UniProt O60674+P41212); assay: Stat5 phosphorylation in Ba/F3 TEL-Jak2 cells; assay type: cell-based
[9] = tested on: pStat3 Tyr705; assay: Constitutive pStat3 in DU145, MDA-MB-468 and MDAH2774 cells; assay type: cell-based, human; conditions: 2 h, DU145, MDA-MB-468, MDAH2774
[10] = tested on: TEL-Jak1; assay: Stat5 phosphorylation in Ba/F3 TEL-Jak1 cells; assay type: cell-based; conditions: at or below 1 µM
[11] = tested on: Jak1; conditions: enzymatic assays, at Km ATP
[12] = tested on: pStat3 Tyr705; assay: Pharmacodynamics in xenograft tumor lysates and sections; assay type: in vivo, mice
[13] = biological target: panel of 82 kinases; assay: Kinase selectivity panel of 82 kinases; assay type: biochemical; conditions: 0.10 µM, at or near Km for ATP; count includes Jak2
How it was run: (§1)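 Kinase selectivity panel of 82 kinases chosen to span the kinome by binding-site similarity and gatekeeper residue. Each kinase was assayed with ATP at or near its Km. The test compound was tested at three concentrations: 0.01, 0.10 and 1.0 µM. Percent inhibition was scored, and kinases inhibited by more than 50% were counted.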

[14] = tested on: MDAH2774 xenografts; assay: MDAH2774 xenograft tumor growth; assay type: in vivo, mice; conditions: 26 d, p < 0.001, n=10
[15] = tested on: MDA-MB-468 xenografts; assay: MDA-MB-468 xenograft tumor growth; assay type: in vivo, mice; conditions: MDA-MB-468, 50 mg/kg p.o. once daily, 30 d; p < 0.001, n=7
[16] = biological target: Jak2 kinase (Homo sapiens, UniProt O60674); assay: Jak2 kinetic studies; assay type: biochemical
[17] = tested on: LN-17 cells; assay: LN-17 prostate cancer cells: pStat3, MTS viability, Annexin V; assay type: cell-based, human
[18] = tested on: Aurora A; assay: Aurora A in kinase panel; assay type: biochemical
How it was run: as §1

[19] = tested on: DU145, MDAH2774, and MDA-MB-468 cells; assay: 72 h viability assay in solid tumor cell lines; assay type: cell-based; conditions: Homo sapiens

Sequence of Jak2 kinase (O60674 808-1132): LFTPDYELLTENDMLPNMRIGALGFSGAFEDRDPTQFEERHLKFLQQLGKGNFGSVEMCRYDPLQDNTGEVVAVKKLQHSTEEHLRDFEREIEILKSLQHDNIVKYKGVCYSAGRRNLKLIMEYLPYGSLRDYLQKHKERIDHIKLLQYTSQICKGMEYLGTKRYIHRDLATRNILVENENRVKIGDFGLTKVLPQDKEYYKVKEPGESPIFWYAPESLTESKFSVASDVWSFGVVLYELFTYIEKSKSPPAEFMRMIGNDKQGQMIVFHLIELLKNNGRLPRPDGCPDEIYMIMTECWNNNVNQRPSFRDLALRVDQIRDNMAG
Sequence of TEL-Jak2 (O60674 849-1132 limits assumed, one chain of several): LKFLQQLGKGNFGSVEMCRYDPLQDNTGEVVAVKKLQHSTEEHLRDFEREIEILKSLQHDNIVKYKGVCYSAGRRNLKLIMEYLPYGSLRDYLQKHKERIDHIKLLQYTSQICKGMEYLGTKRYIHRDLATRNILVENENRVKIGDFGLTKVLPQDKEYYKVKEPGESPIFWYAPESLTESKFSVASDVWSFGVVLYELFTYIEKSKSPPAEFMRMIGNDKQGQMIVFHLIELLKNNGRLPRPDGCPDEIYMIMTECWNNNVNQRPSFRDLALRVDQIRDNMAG

Q: What does the source list for Cc1cc(Nc2nc(N[C@@H](C)c3ncc(F)cn3)ncc2Cl)n[nH]1 [AZD1480]?
A: inhibition of STAT5 phosphorylation [1]: little or no inhibition; growth inhibition [2]: no growth inhibition; inhibition of STAT5 phosphorylation [3]: little or no inhibition; lethal toxicity or weight loss (doses tested, 26 days of dosing): No lethal toxicity or weight loss; red blood cell counts (mouse, in vivo, 10 mg/kg): no changes; red blood cell counts decrease (mouse, in vivo, 30 mg/kg): approximately 13%; growth inhibition [4]: 81%; growth inhibition [5]: 48%; tumor growth inhibition [6]: 58%; pStat3 Tyr705 in tumors [7]: abolished; IC50 [8]: 46 nM; inhibition of constitutive pStat3 Tyr705 ([9]; 0.1 µM): Significant inhibition; inhibition of constitutive pStat3 Tyr705 ([9]; 0.25 –0.5 µM): near ablation of signal; inhibition of STAT5 phosphorylation [10]: little or no inhibition; Jak2 selectivity over Jak1 [11]: marginal selectivity over Jak1; pHisH3 staining (mitotic marker) ([12]; MDAH2774 xenografts, 30 mg/kg, up to 16h post-dose): No modulation; recovery of pStat3 Tyr705 expression ([12]; by 16 h after single 30 mg/kg dose, MDAH2774 xenografts): fully recovered; duration of significant inhibition of pStat3 ([12]; single dose of 30 mg/kg, MDAH2774 xenografts): > 10 h; expression of p44/42 pMAPK and pAKT Ser473 in tumors ([12]; treated tumors compared to control animals): No significant change; inhibition of pStat3 Tyr705 in tumor lysates ([12]; xenografts harvested 2 h post treatment): Complete inhibition; kinases inhibited by greater than 50% [13]: 11/82; growth inhibition ([14]; MDAH2774, 10 mg/kg twice daily p.o.): 71%; growth inhibition ([14]; MDAH2774, 30 mg/kg twice daily p.o., tumor regression): 139%; growth inhibition [15]: 111%; Ki [16]: 0.26 nM; pStat3 Tyr705 ([17]; 24 h): Dose-dependent inhibition; apoptotic markers Annexin V and PARP cleavage ([17]; 72 h): dose-dependent increase; viability ([17]; MTS, 72 h, charcoal-stripped FBS): loss of viability; Aurora A enzyme activity [18]: inhibited; GI50 [19]: 2400 to 5400 nM
